Measured values of several laboratories.
Each line is one published result; the experiments were not run side by side.
Organism: Escherichia coli
Effect on: microbial growth

SMILES	method	cell line	strain	time	notes	MIC
C[n+]1c(/C=C/c2ccc(O)cc2)cc(/C=C2\Sc3ccccc3N2CCCN2CCOCC2)c2ccccc21.[I-]	broth dilution	–	ATCCBAA2469	–	–	8 µg/mL
CCCCCCCCCCCC(=O)OC[C@H]1O[C@@H](n2cc(C)c(=O)[nH]c2=O)C[C@@H]1O	broth dilution	–	–	–	–	2 µg/mL
CCCCCCC#Cc1cncc(-c2nnc(Sc3ccc([N+](=O)[O-])cc3[N+](=O)[O-])n2C)c1	–	–	–	–	–	≥ 20 µg/mL
COC(=O)c1cc(-c2cccc(NC(=O)Nc3ccc(C(F)(F)F)cc3)c2)on1	broth dilution	–	ATCC25922	–	–	> 64 µg/mL
C[n+]1ccc(/C=C2\Sc3ccccc3N2CCCN2CCCCC2)c2ccccc21.[I-]	broth dilution	–	ATCCBAA2469	–	–	4 µg/mL
COC(=O)c1cc(-c2cccc(NC(=S)Nc3cccc(Cl)c3)c2)on1	broth dilution	–	ATCC25922	–	–	> 64 µg/mL
COc1cccc(OC)c1C(=O)N[C@@H]1C(=O)N2[C@@H]1SC(C)(C)[C@@H]2C(=O)O	broth dilution	–	ATCCBAA2469	–	–	> 2050 µg/mL
CC(=O)C1=C(O)C(CC(C)C)NC1=O (stereo not shown)	–	K12	K12	–	–	> 200 µg/mL
CNC(C)C1CCC(N)C(OC2C(N)CC(N)C(OC3OCC(C)(O)C(NC)C3O)C2O)O1 (stereo not shown)	broth dilution	–	R477100	–	–	6 µM
Oc1cc(Cl)ccc1Oc1ccc(Cl)cc1Cl	broth dilution	–	MG1655	–	clinical isolate	0.5 µg/mL
COC(=O)c1cc(-c2cccc(NC(=O)Nc3cc(OC)ccc3OC)c2)on1	broth dilution	–	ATCC25922	–	–	> 64 µg/mL
Cc1cc(/C=C2\Sc3ccccc3N2CCCN2CCCCC2)c2ccccc2[n+]1C.[I-]	broth dilution	–	ATCCBAA2469	–	–	4 µg/mL
CC1(C)S[C@@H]2[C@H](NC(=O)[C@H](N)c3ccccc3)C(=O)N2[C@H]1C(=O)O	broth dilution	MDR	–	16 h	–	32 µg/mL
COc1cc(O)c2c(c1)/C=C/C[C@H](O)[C@H](O)C(=O)/C=C/C[C@H](C)OC2=O	–	–	–	–	–	> 500 µg/mL
CN[C@H](CC(C)C)C(=O)N[C@H]1C(=O)N[C@@H](CC(N)=O)C(=O)N[C@H]2C(=O)N[C@H]3C(=O)N[C@H](C(=O)N[C@H](C(=O)O)c4cc(O)cc(O)c4-c4cc3ccc4O)[C@H](O)c3ccc(c(Cl)c3)Oc3cc2cc(c3O[C@@H]2O[C@H](CO)[C@@H](O)[C@H](O)[C@H]2O[C@H]2C[C@](C)(N)[C@H](O)[C@H](C)O2)Oc2ccc(cc2Cl)[C@H]1O	broth dilution	–	ATCCBAA2469	–	–	> 64 µg/mL
COC(=O)c1cc(-c2cccc(NC(=O)Nc3ccc(F)cc3)c2)on1	broth dilution	–	ATCC25922	–	–	> 64 µg/mL
Fc1c(F)c(F)c(F)c(F)c1F	–	–	ATCC25922	–	–	> 250 µg/mL
C[C@H]1COc2c(N3CCN(C)CC3)c(F)cc3c(=O)c(C(=O)O)cn1c23	broth dilution	–	ATCC25922	–	–	0.0156 µg/mL
CN[C@@H]1[C@H](O)[C@H](NC)[C@H]2O[C@@]3(O)C(=O)C[C@@H](C)O[C@H]3O[C@@H]2[C@H]1O	broth dilution	K12	K12	–	–	25 µg/mL
